The source made the active and inactive calls. The rule behind the calls is not given here.

Data set [1] relates to Mus musculus. Briefly: Acute toxicity in ip dosed Swiss-Webster mouse assessed as ataxia administered as single dose after 72 hrs. Format: organism-based. As to conditions: in vivo.
A short description of data set [2]: Acute toxicity in ip dosed Swiss-Webster mouse administered as single dose after 7 days. The class given is organism-based. The following applies: in vivo. A digest of the protocol:
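Mice given a single ip dose at each of four dose levels; lethality followed over 7 days; LD50 with 95% confidence limits estimated by the method of Weil. Compounds dissolved in minimal 1.5 M NaH2PO4, diluted with water; haloperidol in minimal 50% (w/v) tartaric acid-water.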

Data set [3] deals with Mus musculus. Briefly: Acute toxicity in ip dosed Swiss-Webster mouse assessed as death administered as single dose after 72 hrs. Format: organism-based. The following applies: in vivo.
The subject of data set [4] is Rattus norvegicus. The experiment in a line: Reduction in body temperature in Wistar rat at 1 to 6 mg/kg, ip relative to control. The class given is functional. As to conditions: dose mg/kg 6; route intraperitoneal; in the assay text read “6 mg/kg” for “1 to 6 mg/kg”. The method, boiled down: (§1)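 Male Wistar rats (175–225 g) were injected ip, with three treated rats and one control per dose. Compounds were in minimal 1.5 M NaH2PO4 diluted with water; the reference drug was in minimal 50% (w/v) tartaric acid-water. Gross behavior was observed. Respiratory rate, heart rate, rectal temperature and pupil size were measured at time points after dosing.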

The test system of data set [5] is Rattus norvegicus. Briefly: Depression of motor activity in Wistar rat at 1 to 6 mg/kg, ip. The class given is functional, organism-based. The method, boiled down:
as §1

For data set [6], the system named is Mus musculus. Briefly: Depression of forced motor activity in Swiss-Webster mouse at 5 mg/kg, ip after 30 mins by rotarod test relative to control. The class given is functional. The following applies: route intraperitoneal. The method, boiled down:
(§2)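 Rotarod in mice: rod at 4 rpm for 30 sec, 6 rpm next 30 sec, then stepped up every 30 sec (max 50 rpm) until fall. Six mice at a time, four trials (two per day, 4–6 hr apart, two consecutive days); vehicle or compound ip 30 min before fourth trial. Time on rod as % of control; Student's t test, p < 0.05.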
A general note: In the rotarod test animals must keep their balance on a rotating rod.

Data set [7] concerns Mus musculus. The experiment in a line: Acute toxicity in ip dosed Swiss-Webster mouse assessed as tremor administered as single dose after 72 hrs. The class given is organism-based. As to conditions: in vivo.
In data set [8] the test system is Mus musculus. The experiment in a line: Depression of spontaneous motor activity in Swiss-Webster mouse at 5 mg/kg, ip by photocell cage test relative to control. The class given is functional. As to conditions: route intraperitoneal. The method, boiled down:
(§3)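 Spontaneous activity in three photocell cages: two mice given the same ip dose placed per cage 10 min after rotarod start; 15-min count begun 5 min after placement. Each dose run in factorial design across all three cages to offset unit sensitivity. Counts expressed as % of control; Student's t test, p < 0.05.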

Data set [9] deals with Mus musculus. Briefly: Depression of spontaneous motor activity in Swiss-Webster mouse at 10 mg/kg, ip by photocell cage test relative to control. Format: functional. The following applies: route intraperitoneal. The method, boiled down:
as §3

Data set [10] deals with Mus musculus. Briefly: Depression of spontaneous motor activity in Swiss-Webster mouse at 2.5 mg/kg, ip by photocell cage test relative to control. Format: functional. As to conditions: route intraperitoneal. A digest of the protocol:
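Compound was dissolved in minimal 1.5 M NaH2PO4, diluted with water and given ip. Two mice given the same dose went into each of three photocell actophotometer cages 10 min after the rotarod test started. Counts were taken over 15 min, starting 5 min after placement. A factorial design across cages cancelled differences between units. Results were given as % of control, with significance by Student's t test (p < 0.05).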

In data set [11] the test system is Rattus norvegicus. The experiment in a line: Induction of ptosis in Wistar rat at 1 to 6 mg/kg, ip. Format: functional, organism-based. The following applies: in the assay text read “6 mg/kg” for “1 to 6 mg/kg”. A digest of the protocol: as §1
The test system of data set [12] is Mus musculus. The experiment in a line: Depression of forced motor activity in Swiss-Webster mouse at 10 mg/kg, ip after 30 mins by rotarod test relative to control. As to conditions: route intraperitoneal. The class given is functional. The method, boiled down:
as §2

Data set [13] deals with Mus musculus. Briefly: Depression of forced motor activity in Swiss-Webster mouse at 2.5 mg/kg, ip after 30 mins by rotarod test relative to control. The class given is functional. The following applies: route intraperitoneal. A digest of the protocol: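 Mice were dosed ip with vehicle or compound dissolved in a minimum of 1.5 M NaH2PO4 and diluted with water. On the rotarod, speed was 4 rpm for 30 sec, then 6 rpm for 30 sec, then increased every 30 sec up to a maximum of 50 rpm until the fall. Each mouse had four trials, two per day on two consecutive days, spaced 4–6 hr apart. The fourth trial was run 30 min after dosing. The read-out was trial time (sec) as % of control, with significance by Student's t test (p < 0.05).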

Broadly, the LD50 is the dose expected to kill half of the subjects tested. As to `O=C(CCCN1CCC(O)(c2ccc(Cl)cc2)CC1)c1ccc(F)cc1` [HALOPERIDOL], the Activity result in the data set with Mus musculus [1] was “Toxic”; in the data set on Mus musculus [3], “Toxic”; in the data set with Mus musculus [6], 79.4%; in the data set with Mus musculus [7] it was “Toxic”; in the data set with Mus musculus [8], 13%; in the data set on Mus musculus [9], 0.2%. The Activity in the data set on Mus musculus [10] is given as 27.6%; with Mus musculus [12], 26.4%; with Mus musculus [13], 99.3%. Moreover, in [2], the LD50 at 168 h turned out to be 49.7 mg/kg. The molecule also yielded a T with Rattus norvegicus [4] of 2 °C. Moreover, the outcome in the data set on Rattus norvegicus [5] and in the data set with Rattus norvegicus [11] was Active.

Values taken from ChEMBL document CHEMBL3272008, “Synthesis and biological actions of 2-substituted quinolizidines” (J Med Chem, 1976).
